Measured values from ChEMBL document CHEMBL3352278, “Design and discovery of 5-hydroxy-6-oxo-1,6-dihydropyrimidine-4-carboxamide inhibitors of HIV-1 integrase” (Bioorg Med Chem, 2014).

Columns and labels:
[1] = molecular target: T1, Human immunodeficiency virus type 1 integrase (Human immunodeficiency virus 1, UniProt Q7ZJM1); experiment: Inhibition of HIV1 recombinant wild type integrase 3'-processing activity by gel-based assays
[2] = molecular target: T1, Human immunodeficiency virus type 1 integrase; experiment: Inhibition of HIV1 recombinant wild type integrase strand transfer activity by gel-based assay
[3] = system: Human immunodeficiency virus 1; experiment: Antiviral activity against wild-type HIV1 3B infected in human MT4 cells assessed as inhibition of viral cytopathic effect by MTT assay; assay type: functional, organism-based; details: Human immunodeficiency virus 1, 3B
In short: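 MT-4 cells infected with 100–300 CCID50 of titrated HIV-1 IIIB stock in the presence of 5-fold serial dilutions of compound (DMSO stocks, diluted in DMSO). Protection against virus-induced cytopathic effect read by MTT; EC50 taken as the concentration giving 50% protection.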

[4] = Cytotoxicity against human MT4 cells assessed as cell viability by MTT assay; assay type: cell-based
In short: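 Uninfected MT-4 cells run in parallel with the antiviral assay, exposed to 5-fold serial dilutions of compound. Viability read by MTT; CC50 is the concentration reducing viability by 50%.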

[5] = Therapeutic index, ratio of CC50 for human MT4 cells to EC50 for HIV1 3B infected in human MT4 cells; assay type: cell-based; details: HIV1 3B infected MT4 cells, read-out: Ratio CC50/EC50
In short: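 Computed as CC50/EC50, both from parallel MTT assays in MT-4 cells, with and without infection by 100–300 CCID50 HIV-1 IIIB, using 5-fold serial compound dilutions.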

[6] = Retention time of the compound by HPLC; assay type: physicochemical

T1 sequence (Q7ZJM1 whole entry): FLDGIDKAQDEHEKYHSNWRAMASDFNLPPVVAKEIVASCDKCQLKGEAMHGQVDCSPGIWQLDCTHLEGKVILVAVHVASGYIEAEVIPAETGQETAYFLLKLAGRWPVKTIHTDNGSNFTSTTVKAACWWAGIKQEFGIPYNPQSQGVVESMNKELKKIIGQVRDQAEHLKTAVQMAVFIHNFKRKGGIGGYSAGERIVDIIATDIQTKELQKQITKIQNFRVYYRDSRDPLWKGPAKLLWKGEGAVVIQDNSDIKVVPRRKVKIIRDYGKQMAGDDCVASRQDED

Structure (SMILES)	IC50 [1]	IC50 [2]	Retention_time [6]	EC50 [3]	CC50 [4]	selectivity ratio [5]
O=C(NCc1ccc(F)c(F)c1)c1nc(-c2ccc(F)cc2)[nH]c(=O)c1O	17 µM	1 µM	4.39 min	5.17 µM	31 µM	6
O=C(NCc1ccc(F)cc1)c1nc(-c2ccccc2F)[nH]c(=O)c1O	16 µM	2 µM	2.949 min	–	–	–
O=C(NCc1ccc(Br)cc1)c1nc(-c2ccc(F)cc2)[nH]c(=O)c1O	11 µM	0.5 µM	5.373 min	11 µM	47.5 µM	4
O=C(NCc1ccc(F)cc1)c1nc(-c2ccc(F)cc2)[nH]c(=O)c1O	12 µM	0.6 µM	4.075 min	1.72 µM	44 µM	26
O=C(NCc1ccc(F)cc1)c1nc(-c2ccc(Cl)cc2)[nH]c(=O)c1O	5 µM	2 µM	2.306 min	–	–	–
O=C(NCc1ccc(F)c(Cl)c1)c1nc(-c2ccc(F)cc2)[nH]c(=O)c1O	6 µM	4 µM	3.56 min	1.3 µM	45.5 µM	35
O=C(NCc1cc(F)c(F)c(F)c1)c1nc(-c2ccc(F)cc2)[nH]c(=O)c1O	14 µM	8 µM	3.549 min	4.64 µM	34.5 µM	7
O=C(NCc1ccc(F)cc1)c1nc(Cc2ccc(F)cc2)[nH]c(=O)c1O	> 20 µM	10 µM	2.989 min	–	–	–
O=C(NCc1cccc(Cl)c1)c1nc(-c2ccc(F)cc2)[nH]c(=O)c1O	20 µM	1.4 µM	5.251 min	1.91 µM	35 µM	18
O=C(NCc1cccc(Cl)c1F)c1nc(-c2ccc(F)cc2)[nH]c(=O)c1O	13 µM	1.4 µM	2.309 min	2.61 µM	48 µM	18
O=C(NCc1ccccc1F)c1nc(-c2ccc(F)cc2)[nH]c(=O)c1O	20 µM	7 µM	2.395 min	7.81 µM	28.5 µM	4
O=C(NCc1ccc(Cl)cc1)c1nc(-c2ccc(F)cc2)[nH]c(=O)c1O	9 µM	0.8 µM	5.03 min	8.1 µM	44 µM	5

The next lines start with results.

IC50 [1]	IC50 [2]	Retention_time [6]	Structure (SMILES)	EC50 [3]	CC50 [4]	selectivity ratio [5]
20 µM	3 µM	4.349 min	O=C(NCc1cccc(F)c1)c1nc(-c2ccc(F)cc2)[nH]c(=O)c1O	7.34 µM	49.5 µM	7
> 20 µM	6 µM	2.846 min	O=C(NCc1ccc(O)cc1)c1nc(-c2ccc(F)cc2)[nH]c(=O)c1O	6.71 µM	49 µM	7
16 µM	2 µM	4.134 min	COc1ccc(CNC(=O)c2nc(-c3ccc(F)cc3)[nH]c(=O)c2O)cc1	7.61 µM	44 µM	6
3 µM	1 µM	2.385 min	O=C(NCc1ccc(F)cc1)c1nc(-c2ccc(Br)cc2)[nH]c(=O)c1O	–	–	–
5 µM	1 µM	2.379 min	O=C(NCc1ccc(F)cc1)c1nc(-c2cccc(F)c2)[nH]c(=O)c1O	–	–	–
16 µM	0.5 µM	6.437 min	Cc1ccc(CNC(=O)c2nc(-c3ccc(F)cc3)[nH]c(=O)c2O)cc1C	2.7 µM	33.5 µM	12
17 µM	1 µM	2.378 min	O=C(NCc1ccc(F)cc1)c1nc(-c2ccccc2)[nH]c(=O)c1O	–	–	–
> 20 µM	8 µM	2.288 min	O=C(NCc1ccccc1)c1nc(-c2ccccc2)nc(O)c1O	5.65 µM	50.7 µM	9
17 µM	4 µM	4.748 min	O=C(NCCc1ccc(F)cc1)c1nc(-c2ccc(F)cc2)[nH]c(=O)c1O	> 30 µM	30 µM	–
